Activity calls are given as the source filed them. The calls are words filed in the database; no cut-off is given here.
How the values were obtained:
Aorta [1] = assay: Vasorelaxant activity in Wistar rat endothelium-denuded thoracic aortic ring assessed as inhibition of noradrenaline-induced contraction treated after noradrenaline challenge measured after 60 mins relative to control; assay type: functional; conditions: 1 h
Aorta [2] = assay: Vasorelaxant activity in Wistar rat endothelium-denuded thoracic aortic ring assessed as inhibition of noradrenaline-induced contraction treated after noradrenaline challenge measured after 60 mins; assay type: functional, tissue-based; conditions: for IC50: 1 h
Procedure, shortened: (§1)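 Thoracic aortic rings (3–5 mm) from Wistar rats (200–300 g), endothelium intact or manually removed, were held in Krebs at 37 °C gassed O2/CO2 (9:1) at 3.0 g resting tension. Three NA (0.1 µM) primings were given; endothelium status was checked by carbachol (1 µM) relaxation. Rings precontracted with NA received compounds in quarter-log cumulative concentrations under isometric recording. n=6 animals.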

Calmodulin-1 [3] = biological target: T1, Calmodulin-1 (Homo sapiens, UniProt P0DP23); assay: Inhibition of human recombinant calmodulin assessed as inhibition of calmodulin-sensitive cAMP phosphodiesterase activation after 15 mins by spectrophotometric analysis
Aorta [4] = assay: Vasorelaxant activity in Wistar rat endothelium-intact thoracic aortic ring assessed as inhibition of noradrenaline-induced contraction treated after noradrenaline challenge measured after 60 mins; assay type: functional, tissue-based; conditions: for IC50: 1 h; procedure, shortened: as §1
Aorta [5] = assay: Vasorelaxant activity in Wistar rat endothelium-intact thoracic aortic ring assessed as inhibition of noradrenaline-induced contraction treated after noradrenaline challenge measured after 60 mins relative to control; assay type: functional; conditions: 1 h
Calmodulin-1 [6] = biological target: T1, Calmodulin-1; assay: Ratio of chlorpromazine IC50 to compound IC50 for human recombinant calmodulin
Calmodulin-1 [7] = biological target: T1, Calmodulin-1; assay: Inhibition of calmodulin assessed as inhibition of calmodulin-calcium-[…] complex formation
Calmodulin-1 [8] = biological target: T1, Calmodulin-1; assay: Inhibition of calmodulin assessed as inhibition of calmodulin-calcium-PDE1 complex formation
Procedure, shortened: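 Human recombinant CaM (0.08 µg) was preincubated 30 min with 0.015 units bovine-brain PDE1 and 0.063 units 5'-nucleotidase in Tris–HCl/imidazole buffer with Mg acetate, 2.5 mM CaCl2 and BSA, pH 7.0. Compounds at 0.5–65 µM in ACN/water (1:1) were added for 30 min. cAMP started a 15-min reaction, and malachite green read phosphate at 700 nm. IC50 came from hyperbolic fit, n≥6.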

Aorta [9] = assay: Vasorelaxant activity in Wistar rat endothelium-denuded thoracic aortic ring assessed as inhibition of noradrenaline-induced contraction treated after noradrenaline challenge measured after 60 mins in presence of chlorpromazine; assay type: functional, tissue-based
Procedure, shortened: (§2)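 Rat aortic rings (endothelium intact or denuded) in 37 °C Krebs under 3.0 g tension were preincubated with chlorpromazine (1 µM). They were then contracted with NA, and compound was added in quarter-log cumulative concentrations while isometric tension was recorded. n=6 animals.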

Aorta [10] = assay: Vasorelaxant activity in Wistar rat endothelium-intact thoracic aortic ring assessed as inhibition of noradrenaline-induced contraction treated after noradrenaline challenge measured after 60 mins in presence of chlorpromazine; assay type: functional, tissue-based; procedure, shortened: as §2

## COC(=O)C1=C(C)NC(C)=C(C(=O)OC)C1c1ccccc1[N+](=O)[O-] [NIFEDIPINE]
Aorta [1]
  Emax: 102%
Aorta [2]
  IC50: 0.02 µM

## O=c1cc(-c2ccccc2)oc2cc(O)ccc12 [7-HYDROXYFLAVONE]
Aorta [1]
  Emax: 40.4%
Calmodulin-1 [3]
  IC50: 37.1 µM
  inhibition: Dose-dependent effect
Aorta [4]
  inhibition: Dose-dependent effect
  IC50: 37.8 µM
Aorta [2]
  inhibition: Dose-dependent effect
  IC50: 167 µM
Aorta [5]
  Emax: 80.6%
Calmodulin-1 [6]
  Ratio IC50: 0.54

## COc1ccc([C@@H]2CC(=O)c3c(O)cc(O[C@@H]4O[C@H](CO[C@@H]5O[C@@H](C)[C@H](O)[C@@H](O)[C@H]5O)[C@@H](O)[C@H](O)[C@H]4O)cc3O2)cc1O [HESPERIDIN]
Calmodulin-1 [7]
  IC50: 70 µM
Calmodulin-1 [8]
  IC50: 74 µM

## C[N+](C)(C)CCOC(N)=O [CARBACHOL]
Aorta [4]
  IC50: 0.79 µM
Aorta [5]
  Emax: 88.6%

## O=c1cc(-c2ccccc2)oc2ccc(O)cc12 [6-HYDROXYFLAVONE]
Aorta [1]
  Emax: 51.8%
Aorta [9]
  Activity: Active
Calmodulin-1 [3]
  IC50: 5.17 µM
  inhibition: Dose-dependent effect
Aorta [10]
  Activity: Active
Aorta [4]
  inhibition: Dose-dependent effect
  IC50: 20.8 µM
Aorta [2]
  inhibition: Dose-dependent effect
  IC50: 112 µM
Aorta [5]
  Emax: 105%
Calmodulin-1 [6]
  Ratio IC50: 3.89

## O=c1c(O)c(-c2ccccc2)oc2ccccc12 [FLAVONOL]
Aorta [1]
  Emax: 29.8%
Calmodulin-1 [3]
  IC50: 55.2 µM
  inhibition: Dose-dependent effect
Aorta [4]
  inhibition: Dose-dependent effect
  IC50: 204 µM
Aorta [2]
  inhibition: Dose-dependent effect
  IC50: 248 µM
Aorta [5]
  Emax: 67.8%
Calmodulin-1 [6]
  Ratio IC50: 0.36

## O=c1cc(-c2ccccc2)oc2cc(O)cc(O)c12 [CHRYSIN]
Aorta [1]
  Emax: 16%
Calmodulin-1 [3]
  IC50: 33.4 µM
  inhibition: Dose-dependent effect
Aorta [4]
  inhibition: Dose-dependent effect
  IC50: 75.7 µM
Aorta [2]
  inhibition: Dose-dependent effect
  IC50: 107 µM
Aorta [5]
  Emax: 44.8%
Calmodulin-1 [6]
  Ratio IC50: 1.03

## O=c1c(O)c(-c2ccc(O)c(O)c2)oc2cc(O)cc(O)c12 [QUERCETIN]
Aorta [1]
  Emax: 43.2%
Calmodulin-1 [3]
  IC50: 13 µM
  inhibition: Dose-dependent effect
Aorta [4]
  inhibition: Dose-dependent effect
  IC50: 162 µM
Aorta [2]
  inhibition: Dose-dependent effect
  IC50: 222 µM
Aorta [5]
  Emax: 83.2%
Calmodulin-1 [6]
  Ratio IC50: 2.82

## O=c1cc(-c2ccccc2)oc2ccccc12 [FLAVONE]
Aorta [1]
  Emax: 81%
Calmodulin-1 [3]
  IC50: 102 µM
  inhibition: Dose-dependent effect
Aorta [4]
  inhibition: Dose-dependent effect
  IC50: 46 µM
Aorta [2]
  inhibition: Dose-dependent effect
  IC50: 203 µM
Aorta [5]
  Emax: 98.6%
Calmodulin-1 [6]
  Ratio IC50: 0.34

## O=C1C[C@@H](c2ccc(O)cc2)Oc2cc(O)cc(O)c21
Calmodulin-1 [3]
  inhibition: Dose-dependent effect

— ChEMBL document CHEMBL1641572, “Vasorelaxant effect of flavonoids through calmodulin inhibition: Ex vivo, in vitro, and in silico approaches” (Bioorg Med Chem, 2011)
